Assay outcomes (PubChem)
Rows were chosen to be rich in hits. Some 3% of all compounds tested hit in one or more screens of this group.
T cruzi repl: inhibitors of intracellular T. cruzi growth, primary screen, luminescence, NIH3T3 host cells. T. cruzi beta-gal in NIH3T3, 90 h. inhibition, % (no concentration beside the values). 300,000 compounds, 1.4% hits. AID 1885, 2009;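 active means mean inhibition across valid replicates above about 55%, limit read from the data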;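 further: signal also drops with host cell toxicity which is not excluded here; 0% = plate median of DMSO wells and 100% = zero luminescence signal; higher percent means less beta-gal luminescence so fewer parasites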
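Test system: β-gal T. cruzi (Tulahuen C4) inside NIH/3T3 cells / Quantity: 5,000 cells/well / Measured by: luminescence from GalScreen with 0.05% NP40, read after 60 min / Medium: DMEM plus 2% FBS / Measure: parasite load inhibition, % / Reagent: Tulahuen C4 trypomastigotes, 5000/well / Schedule: co-culture of at least 90 h after 3 h attachment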
CR mimetic SO: reduction of superoxide in aged yeast, primary screen, HTS | AID 2690, 2010 | superoxide response (% of plate mean), % at 10 µM | S. cerevisiae aged cells, superoxide DHE fluorescence; hits give low values | 330,000 compounds, 0.18% hits;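 active means superoxide response under a set limit, about three screen SD below normal, cut at about 65% in these data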;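 further: yeast aged for seven days with compound at 30 °C before DHE staining; 100% = average MFI of all compound-treated wells on the plate with controls excluded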
AI-2 QS modul: Vibrio harveyi AI-2 quorum sensing modulators, primary screen, JMH597 strain, luminescence/OD600 ratio; activity change, % at 7.5 µM; 300,000 compounds, 0.4% hits; Vibrio harveyi JMH597 AI-2 luminescence/OD600 ratio, 9 h; hits give low values; strain lacks LuxN and CqsS sensors; 0 = neutral-control median; AID 2094, 2009; in the data active means activity change below about -75%, passing the limit was not always enough;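 further: luminescence divided by OD600 gain over 9 h not by final OD600 alone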
V-ATPase pHluor: regulators of yeast V-ATPase proton pumping, primary screen, pHLuorin cytosolic pH fluorescence | S. cerevisiae | response, % at 10 µM | 350,000 compounds, 0.37% hits; in the data active means response mostly above about 7.3%, no sharp cut-off; inactive means mostly below about 5.4%; further: actives read high
HIF activator: HIF pathway transcriptional activators, primary screen, cell-based, U2OS HRE-luciferase, luminescence; 300,000 compounds, 0.32% hits; AID 1910, 2009; U2OS HRE-luciferase reporter; normalized: DMSO 0%, desferrioxamine 100%; activation, % at 7.5 µM (by protocol);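 active means mean activation of at least 10% of the iron chelator positive control signal, with at least half of replicates also reaching 10%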
NRP1-CendR mod: modulators of CendR peptide binding to NRP-1, primary screen, biochemical, fluorescence polarization, uHTS | FAM-RPARPAR peptide binding to NRP-1 | 360,000 compounds, 0.85% hits | Neuropilin-1 (Homo sapiens), O14786 | inhibition, % at 25 µM;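 active means inhibition or corrected inhibition above about 18%, plus a signal ratio from 0.5 to 1.5, limit read from the data, passing the limit was not always enough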
Target sequence (O14786 whole entry, looked up): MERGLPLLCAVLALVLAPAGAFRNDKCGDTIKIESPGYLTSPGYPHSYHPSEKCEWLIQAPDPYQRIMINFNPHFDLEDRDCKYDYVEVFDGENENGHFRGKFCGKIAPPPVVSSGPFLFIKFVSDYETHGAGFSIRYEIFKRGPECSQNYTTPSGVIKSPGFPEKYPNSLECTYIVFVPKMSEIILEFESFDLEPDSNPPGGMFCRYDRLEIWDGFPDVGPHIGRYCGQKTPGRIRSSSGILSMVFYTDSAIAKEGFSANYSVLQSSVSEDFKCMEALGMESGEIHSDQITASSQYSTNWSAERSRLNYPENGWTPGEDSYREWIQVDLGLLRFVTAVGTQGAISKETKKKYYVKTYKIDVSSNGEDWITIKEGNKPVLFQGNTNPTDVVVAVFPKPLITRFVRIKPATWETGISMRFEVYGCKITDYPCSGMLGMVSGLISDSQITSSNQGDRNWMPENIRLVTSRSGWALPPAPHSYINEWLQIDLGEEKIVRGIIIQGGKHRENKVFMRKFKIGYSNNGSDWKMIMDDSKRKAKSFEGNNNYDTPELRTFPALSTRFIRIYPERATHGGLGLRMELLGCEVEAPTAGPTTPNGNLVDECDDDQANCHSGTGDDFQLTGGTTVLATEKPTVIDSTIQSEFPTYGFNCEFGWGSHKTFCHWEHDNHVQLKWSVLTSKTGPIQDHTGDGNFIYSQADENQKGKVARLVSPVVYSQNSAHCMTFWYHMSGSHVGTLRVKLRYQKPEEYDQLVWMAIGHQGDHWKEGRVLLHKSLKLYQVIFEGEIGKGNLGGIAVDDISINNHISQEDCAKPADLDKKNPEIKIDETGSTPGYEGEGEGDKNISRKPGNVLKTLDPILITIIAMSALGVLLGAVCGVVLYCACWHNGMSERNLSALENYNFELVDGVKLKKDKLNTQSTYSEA
* hit, by the source's call.

CSCCC(NC(=O)c1ccc(Cl)cc1)C(=O)OCC(=O)NCc1ccco1 (stereo unspecified) was read as T cruzi repl -10.2, CR mimetic SO 88.9, AI-2 QS modul 13.0, V-ATPase pHluor 2.4, HIF activator -0.2 and NRP1-CendR mod -2.0.
O=C(Nc1ccccc1N1CCCCC1)c1ccc([N+](=O)[O-])o1 was read as V-ATPase pHluor -0.4 and NRP1-CendR mod -9.0.
Screening CC(C)[C@H]1C=C(C(=O)O)O[C@@H](OCCCCO)C1 returned T cruzi repl -8.8, AI-2 QS modul 42.2, V-ATPase pHluor 2.9, HIF activator -0.1 and NRP1-CendR mod 26.0*.
For NC(=S)N/N=C/c1ccccc1OCCSc1ccc(Cl)cc1 the results were T cruzi repl 56.6*, CR mimetic SO 102.1, AI-2 QS modul 13.4, V-ATPase pHluor 4.5, HIF activator 0.0 and NRP1-CendR mod 5.2.
Screening CCCCc1c(C)nc2ccc(Br)cc2c1SCCC#N returned T cruzi repl 24.0, AI-2 QS modul 35.5 and HIF activator 0.6.
Screening CC1(C(=O)NCCN2CCOCC2)C=CCN1C(=O)c1ccccc1 (stereo unspecified) returned T cruzi repl -8.8, CR mimetic SO 101.5, AI-2 QS modul 10.8, V-ATPase pHluor -3.0, HIF activator 2.4 and NRP1-CendR mod 9.6.
Screening O=C(COC(=O)c1ccccc1C(=O)c1ccc(Cl)c([N+](=O)[O-])c1)NC1CC1 returned T cruzi repl 62.7*, CR mimetic SO 106.6, AI-2 QS modul 10.2, V-ATPase pHluor -2.3, HIF activator -1.3 and NRP1-CendR mod 0.6.
COc1ccc(/C=C/C(=O)OCC(=O)Nc2ccc3c(c2)OCO3)cc1 was read as CR mimetic SO 85.5, V-ATPase pHluor -1.6 and NRP1-CendR mod 21.4*.
For COc1ccccc1Nc1ccc2c(O)cc(S(=O)(=O)O)cc2c1 the results were V-ATPase pHluor -2.6 and NRP1-CendR mod 71.0*.
Screening CCNc1nc(NC(C)C)nc(NS(=O)(=O)c2ccc(Cl)cc2)n1 returned T cruzi repl 6.0, CR mimetic SO 90.7, AI-2 QS modul 9.7, V-ATPase pHluor 2.9, HIF activator 0.3 and NRP1-CendR mod 2.6.
For C=CCn1c(SCC(=O)Nc2ncc(Cc3ccc(Br)cc3)s2)nnc1-c1ccncc1 the results were T cruzi repl 40.8, CR mimetic SO 106.5, AI-2 QS modul 15.3, V-ATPase pHluor -2.6, HIF activator -0.1 and NRP1-CendR mod 23.4*.
O=S(=O)(O)c1cc(O)c2ccc(Nc3ccccc3)cc2c1 was read as V-ATPase pHluor -1.2 and NRP1-CendR mod -4.0.
For Cc1cc(C)c2sc(N(CCCN(C)C)C(=O)CN3C(=O)c4ccccc4C3=O)nc2c1 the results were T cruzi repl 50.8, CR mimetic SO 111.9, AI-2 QS modul -6.9, V-ATPase pHluor 4.6, HIF activator -0.5 and NRP1-CendR mod 9.6.
For CC(C)CN(C(=O)CCNC(=O)c1ccc([N+](=O)[O-])cc1)C1CCS(=O)(=O)C1 (stereo unspecified) the results were CR mimetic SO 89.7, V-ATPase pHluor -1.8 and NRP1-CendR mod 16.4.
Screening CCOc1ccccc1N=C1SC(CC(=O)Nc2ccc(OC)cc2OC)C(=O)N1CCC1=CCCCC1 (stereo unspecified) returned T cruzi repl 58.4*, CR mimetic SO 106.4, AI-2 QS modul 25.9, V-ATPase pHluor -2.8, HIF activator 0.0 and NRP1-CendR mod -17.6.
Screening Cc1ccc(CC(=O)N2CCN(c3ccccc3F)CC2)cc1 returned T cruzi repl -8.4, CR mimetic SO 88.1, AI-2 QS modul 17.2, V-ATPase pHluor -1.6, HIF activator 0.0 and NRP1-CendR mod 8.7.
`O=C1[C@@H]2Cc3c([nH]c4ccccc34)C(c3ccccc3)N2C(=O)CN1C1CCN(Cc2ccccc2)CC1` (stereo partly specified) gave T cruzi repl inconclusive, CR mimetic SO 113.3, AI-2 QS modul 2.6, V-ATPase pHluor 3.4, HIF activator -0.6 and NRP1-CendR mod -6.1.
CC1CCc2nc(NC(=O)c3ccc(S(=O)(=O)N4CCCc5ccccc54)cc3)sc2C1 (stereo unspecified) was read as T cruzi repl 60.9*, CR mimetic SO 97.6, AI-2 QS modul 14.6, V-ATPase pHluor -2.0, HIF activator -0.5 and NRP1-CendR mod 14.1.
Screening Cc1noc(C)c1C(=O)N1CCC1(C)C(=O)NS(=O)(=O)c1cccc(Cl)c1 (stereo unspecified) returned NRP1-CendR mod 41.3*.
`CCCCNc1nc(N(C)c2ccccc2)nc(-n2ccnc2)n1` gave T cruzi repl 60.5*, CR mimetic SO 85.5, AI-2 QS modul 34.1, V-ATPase pHluor -1.0, HIF activator -0.6 and NRP1-CendR mod -0.6.
For CC1(c2ccc(OC(F)F)cc2)NC(=O)N(CC(=O)Nc2ccc(S(N)(=O)=O)cc2)C1=O (stereo unspecified) the results were T cruzi repl 1.7, CR mimetic SO 100.3, AI-2 QS modul -14.0, V-ATPase pHluor -0.1, HIF activator -20.5 and NRP1-CendR mod 5.8.
CCCCN(C)S(=O)(=O)c1ccc(C(=O)N(CCN(C)C)c2nc3ccc(C)cc3s2)cc1 was read as T cruzi repl 64.8*, CR mimetic SO 91.8, AI-2 QS modul 11.3, V-ATPase pHluor 0.7, HIF activator 1.5 and NRP1-CendR mod -14.3.
Screening CCc1nc2ccc(C(=O)N3CCN(S(=O)(=O)CC)CC3)cn2c1N(C)CCC(C)C returned NRP1-CendR mod 0.6.
`CC(C)CC(NS(=O)(=O)c1ccccc1S(=O)(=O)NC(CC(C)C)C(=O)O)C(=O)O` (stereo unspecified) gave T cruzi repl -3.8, CR mimetic SO 89.7, AI-2 QS modul 14.1, V-ATPase pHluor 0.7, HIF activator -0.2 and NRP1-CendR mod 25.5*.
For COc1ccc(/C=N/NC(=S)Nc2cc(S(=O)(=O)N3CCOCC3)ccc2N2CCOCC2)cc1O the results were T cruzi repl 2.6, CR mimetic SO 94.5, AI-2 QS modul 12.8, V-ATPase pHluor 1.8, HIF activator 34.9* and NRP1-CendR mod -20.5.
For NS(=O)(=O)c1cccc(NS(=O)(=O)c2ccc3ccccc3c2)c1 the results were T cruzi repl 0.8, CR mimetic SO 114.3, AI-2 QS modul -96.9*, V-ATPase pHluor -1.5, HIF activator 3.6 and NRP1-CendR mod -7.5.
`CCOC(=O)c1cnc(-n2nc(C)cc2C)nc1NNc1ncc(-c2ccccc2)cn1` gave T cruzi repl 15.3, CR mimetic SO 105.2, AI-2 QS modul 5.2 and HIF activator 0.2.
